KCNQ1 block: inhibitors of human KCNQ1 channel, primary screen, cell-based, thallium flux, high-throughput; CHO-K1 KCNQ1, FluxOR thallium flux fluorescence; hits give high values; B-score at 10 µM; 310,000 compounds, 1.3% hits; AID 2642, 2010;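 active = compounds whose thallium flux B-score, printed positive for inhibition, exceeds three library SD while starting fluorescence stays within three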;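 also: channel opened by potassium depolarization with thallium stimulus after 20 min compound exposure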
KCNK3 block: human KCNK3 channel inhibitors, primary screen, CHO cells, FluxOR thallium flux, B-score. Potassium channel subfamily K member 3 (Homo sapiens), O14649. 340,000 compounds, 0.84% hits. AID 602410, 2012. FluxOR fluorescence; hits give low values. B-score at 10 µM;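 active = B-score under library mean minus 4 SD, starting fluorescence ratio at most library mean plus 5 SD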;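 also: more negative B-score means stronger inhibition of thallium flux through KCNK3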
Kir21 block: inhibitors of mouse Kir2.1 inward-rectifier potassium channel. HEK293-Kir2.1, FluxOR thallium flux fluorescence; hits give low values. B-score at 10 µM. 310,000 compounds, 0.85% hits. AID 1672, 2009;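 active = fluorescence ratio B-score at or below minus 3 SD of library scores, with starting-brightness B-score within 2 SD, cut at about -4.2 in these data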;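 also: channel flux triggered by added potassium and thallium sulfate stimulus; B-score of peak minus minimum fluorescence over baseline after thallium stimulus; more negative B-score means stronger Kir2.1 block with less thallium influx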
hERG rescue: hERG rescue from dofetilide block, primary screen, cell-based, CHO-hERG, FluxOR thallium flux, dofetilide IC70 | dofetilide IC70 present | Voltage-gated inwardly rectifying potassium channel KCNH2 (Homo sapiens), Q12809 | AID 1511, 2009 | activation (rescue from dofetilide block), less the hit threshold, % at 10 µM | 310,000 compounds, 0.51% hits;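 active = activation above the mean of controls blocked by dofetilide plus 5 SD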;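 also: thallium influx through hERG after potassium depolarization seen as dye fluorescence rise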
KCNQ1 act: potentiators or activators of KCNQ1 channel, primary screen, cell-based, thallium flux, high-throughput; Potassium voltage-gated channel subfamily KQT member 1 (Homo sapiens), P51787; CHO-K1 KCNQ1, thallium flux FluxOR fluorescence; hits give high values; B-score at 10 µM; 310,000 compounds, 0.35% hits;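 active = fluorescence ratio B-score, a plate-corrected score, at least three library SD, with initial intensity B-score within 5 SD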
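Assay system: stable KCNQ1 CHO-K1 line; medium: assay buffer, equal DMSO in all wells; timing: 90 min dye loading and 20 min compound exposure, both at room temperature; technique: kinetic FluxOR thallium fluorescence, 10-s 1-Hz baseline, 110-s post-stimulus read; read-out basis: B score of baseline-normalized fluorescence ratio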
KCNK9 block: KCNK9 potassium channel inhibitors, primary screen, HEK293 cells, thallium flux | AID 488922, 2010 | 310,000 compounds, 1.2% hits | B-score at 10 µM | Potassium channel subfamily K member 9 (Homo sapiens), Q9NPC2 | FluxOR thallium flux fluorescence; hits give low values;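 active = ratio B-score over 3 SD below the library mean, with starting fluorescence within 5 SD of its mean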;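 also: negative B-score means less thallium flux so channel inhibition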
KCNQ1 block val: KCNQ1 potassium channel inhibitors, confirmation, cell-based, Tl flux, duplicate; shares compounds with KCNQ1 block; KCNQ1 cell line, FluxOR thallium flux fluorescence; inhibition, % at 10 µM; 1,600 compounds, 93% hits; AID 588353, 2011;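 active = primary screen active, with duplicate mean exceeding buffer control mean plus 3 SD of buffer wells, cut at about 28% in these data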;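 also: 0% = buffer control ratio and 100% = XE991 inhibitor control ratio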
CHO Tl flux: thallium flux effects in parental CHO cells, counter-screen for KCNQ1 inhibitor project, cell-based, Tl flux | AID 588366, 2011 | parental CHO-K1, FluxOR thallium flux fluorescence ratio; hits give low values; zero means no signal rise above baseline | shares compounds with KCNQ1 block | 1,600 compounds, 21% hits | fluorescence ratio (Tl flux) at 10 µM;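 active = mean of duplicate thallium-flux fluorescence ratios in parental host cells more than 5 SD below the buffer control mean, cut at about 0.38 in these data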;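 also: ratio is peak minus minimum fluorescence divided by baseline fluorescence; actives read low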
KCNQ1 APC inh: KCNQ1 channel inhibitors, confirmation, orthogonal assay, cell-based, automated electrophysiology. AID 624120, 2012. KCNQ1-CHO cells, automated patch clamp current. calls only at 10 µM. 490 compounds, 20% hits. shares compounds with KCNQ1 block;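 active = KCNQ1 current drop exceeding 3 SD of negative control wells, seen in both duplicate runs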;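 also: steady state current during a 2 s step from -80 to +40 mV; negative values mean current inhibition and positive values mean potentiation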
KCNQ2 spec: KCNQ2 channel inhibition, selectivity assay for KCNQ1 inhibitor project, cell-based. 1,600 compounds, 71% hits. shares compounds with KCNQ1 block. inhibition, % at 10 µM. AID 651746, 2012. KCNQ2 cells, FluxOR thallium flux fluorescence;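 active = mean percent inhibition of the KCNQ2 thallium signal more than 5 SD above the buffer-only control wells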;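 also: KCNQ2 expressed in CHO cells; 0% = buffer control wells and 100% = XE-991 inhibitor control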
Target sequence (O88943 whole entry, looked up): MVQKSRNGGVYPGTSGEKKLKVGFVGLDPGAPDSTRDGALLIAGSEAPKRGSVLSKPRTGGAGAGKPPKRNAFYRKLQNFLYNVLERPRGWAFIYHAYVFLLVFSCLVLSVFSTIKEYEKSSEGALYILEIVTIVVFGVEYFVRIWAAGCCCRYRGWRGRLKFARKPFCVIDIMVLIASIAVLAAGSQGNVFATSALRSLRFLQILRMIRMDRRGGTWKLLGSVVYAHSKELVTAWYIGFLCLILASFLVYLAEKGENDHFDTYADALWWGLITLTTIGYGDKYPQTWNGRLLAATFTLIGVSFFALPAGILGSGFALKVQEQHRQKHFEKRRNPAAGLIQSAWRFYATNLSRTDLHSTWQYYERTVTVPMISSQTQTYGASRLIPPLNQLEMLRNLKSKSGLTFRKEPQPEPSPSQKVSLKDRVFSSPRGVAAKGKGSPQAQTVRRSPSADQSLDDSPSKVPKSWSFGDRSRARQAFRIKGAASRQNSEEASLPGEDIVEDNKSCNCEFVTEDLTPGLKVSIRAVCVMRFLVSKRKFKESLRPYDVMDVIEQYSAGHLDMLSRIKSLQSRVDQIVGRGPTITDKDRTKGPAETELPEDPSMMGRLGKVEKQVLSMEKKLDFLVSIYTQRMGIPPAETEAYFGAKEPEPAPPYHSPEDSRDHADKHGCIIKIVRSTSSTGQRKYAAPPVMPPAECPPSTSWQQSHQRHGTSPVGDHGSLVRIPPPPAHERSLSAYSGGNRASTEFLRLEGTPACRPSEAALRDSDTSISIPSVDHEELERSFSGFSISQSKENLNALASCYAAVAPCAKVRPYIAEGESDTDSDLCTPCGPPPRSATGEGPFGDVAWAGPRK
KCNQ1 KCNE1 spec: KCNQ1/KCNE1 channel inhibition, selectivity assay for KCNQ1 inhibitor project, CHO-K1 cells, thallium flux, FluxOR | shares compounds with KCNQ1 block | FluxOR thallium flux fluorescence | inhibition, % at 10 µM | 1,600 compounds, 77% hits;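 active = mean percent inhibition of duplicate wells above the buffer-only control mean plus 3 SD of those controls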;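 also: 0% = buffer only wells and 100% = XE-991 inhibitor control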
Starred values were filed as active, the others as inactive; i = inactive; x = no result shown; + = active, no number. This is a sample that favours compounds with a hit; in the whole collection about 3.7% have one here.

SMILES	KCNQ1 block	KCNK3 block	Kir21 block	hERG rescue	KCNQ1 act	KCNK9 block	KCNQ1 block val	CHO Tl flux	KCNQ2 spec	KCNQ1 KCNE1 spec	others
Cc1ccc(S(=O)(=O)N2CCN(c3ncnc4scc(-c5ccc(F)cc5)c34)CC2)cc1	8*	i	-0.67	-17.8	i	i	71.5*	0.469	81.0%*	i
C[C@@H]1CCC(=O)N(C[C@@H](C)CC#N)CC1	i	i	-0.13	-0.3	i	i	x	x	x	x
Cc1ccccc1NC(=O)Nc1ccc(C(F)(F)F)cc1	6*	i	0.56	-4.7	i	i	133.5*	0.546	100.7%*	i	KCNQ1 APC inh=i
Cc1cccc(NC(=O)c2ccc(C3SCC(=O)N3CCc3ccccc3)cc2)c1 (stereo unspecified)	7*	i	-0.34	-19.8	i	i	99.0*	0.43	108.7%*	82.5%*	KCNQ1 APC inh=i
Cc1csc2c(N3CCN(C(=O)Nc4ccc(Cl)c(Cl)c4)CC3)ncnc12	11*	i	3.16	-7.0	i	i	159.5*	0.36*	90.0%*	+
Cc1cc(NC2CCCCC2)nc(NCc2ccccc2)n1	14*	i	-12.7*	-36.2	i	i	182.5*	0.317*	120.3%*	168.5%*
COc1ccc2c(c1)c(CC(=O)OCC(=O)N(C)C)c(C)n2C(=O)c1ccc(Cl)cc1	i	i	0.71	-6.7	i	i	x	x	x	x
Clc1cccc(Cl)c1/C=C/c1nc2ccccc2[nH]1	14*	-8.8*	-0.48	-18.8	i	i	121.0*	0.459	93.0%*	129.5%*
Cc1ccc(Cl)cc1N1CCN(C(=O)COc2ccc3c(c2)CCC3)CC1	7*	i	0.9	-5.6	i	i	118.0*	0.421	121.0%*	170.0%*	KCNQ1 APC inh=i
CCN(CC(O)c1cccc(O)c1)C(=O)C12CC3CC(CC(C3)C1)C2 (stereo unspecified)	6*	i	-3.2	-6.1	i	i	66.0*	0.446	77.3%*	43.0%*
O=C(NCCc1cn2ccccc2n1)c1ccccc1F	i	i	0.06	-3.4	i	i	x	x	x	x
CCN(CC)CC#CCOC(c1ccccc1)c1ccccc1	i	i	-2.97	-22.4	i	i	x	x	x	x
CC(C)(C)c1ccc(S(=O)(=O)N2CCC(c3nc4ccc(Cl)cc4[nH]3)CC2)cc1	10*	i	2.08	-3.5	i	i	117.0*	0.433	101.3%*	108.5%*
O=[N+]([O-])c1ccccc1C=NN1CCCCCC1	x	i	x	x	x	x	x	x	x	x
CCOC(=O)C(Cc1ccccc1)NC(=O)CCc1nnc2ccc(N3CCCC3)nn12 (stereo unspecified)	i	i	-0.52	-12.8	i	i	x	x	x	x
O=C(Nc1ccc(S(=O)(=O)Nc2nccs2)cc1)c1ccccc1OC(F)F	x	i	x	x	x	x	x	x	x	x
O=C(CCNC(=O)C1CCN(S(=O)(=O)c2ccc(F)cc2)CC1)NCc1cccc(Cl)c1	i	i	-0.18	-6.7	i	i	x	x	x	x
Cn1ncc(Br)c1NC(=O)Nc1ccc(OC(F)(F)F)cc1	8*	i	-0.06	-11.6	i	i	79.0*	0.495	132.0%*	i
CC(c1ccccc1)N1C(=O)c2ccc(C(=O)Nc3ccc(Br)cc3C(=O)O)cc2C1=O (stereo unspecified)	12*	i	-1.09	-25.6	i	i	108.5*	0.419	i	132.5%*	KCNQ1 APC inh=i
Cc1ccc(NC(=O)CN2CCCN(S(=O)(=O)c3ccc(Br)s3)CC2)cc1	i	i	0.85	-10.8	i	i	x	x	x	x
COC(=O)c1cn(C(=O)c2ccccc2Cl)c2ccccc12	i	i	0.53	-4.8	i	i	x	x	x	x
CCCCSc1nc(C)c(CC(=O)O)c(=O)[nH]1	10*	i	1.09	-5.3	i	i	61.5*	0.518	i	47.0%*
CC(C)N1CCc2c(sc(NC(=S)NC(=O)c3ccccc3)c2C#N)C1	7*	i	-3.45	-16.0	i	i	0.0	0.503	i	48.5%*
CCn1c(-c2cc(-c3cccc(OC)c3)nc3ccccc23)n[nH]c1=S	6*	i	0.91	-12.4	i	i	80.5*	0.472	i	95.0%*
ClCc1nc2ccccc2n1Cc1ccccc1	7*	i	-4.95	-14.7	i	i	0.0	0.453	83.7%*	i
CN(C(=O)c1cccc(NC(=O)Cc2cccc(NC(=O)C3CCCN(C(=O)C4CCCC4)C3)c2)c1)C1CC1 (stereo unspecified)	x	i	x	x	x	x	x	x	x	x
CC(C)(C)c1ccc(OCCC(=O)OCC(=O)N2c3ccccc3NC(=O)C2(C)C)cc1	7*	i	1.71	-31.9	i	i	120.5*	0.291*	140.3%*	55.5%*
Cc1ccc(C)c(S(=O)(=O)N2CCN(C(=O)c3cc(-c4cccs4)nn3-c3ccccc3)CC2)c1	9*	i	-0.02	-14.6	i	i	0.0	0.453	78.7%*	46.5%*
